Experimental data: ChEMBL document CHEMBL4706643 (J Med Chem, 2021)
Calls of active or inactive are those of the source. No cut-off for these calls is given here.

Tests used:
HepG2 [1] = test: (§1) Antiviral activity against HBV genotype C infected in human HepG2-NTCP cells assessed as reduction in HBeAg secretion at 2 uM cells inoculated with virus for 4 hrs at room temperature and 37 degree C for 24 hrs followed inoculum changed with PMM medium for every 2 days until day 5 post infection by ELISA; type: functional, cell-based; conditions: time 28.0 hrs
In short: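 HepG2-NTCP cells seeded 4–6 h, then primary maintenance medium 20–24 h; virus inoculum plus compound dilutions 4 h at room temperature, then 37 °C 24 h; medium changed every 2 days to PMM with 2% FBS until day 5 post infection. Secreted HBeAg measured by ELISA; IC50 by nonlinear regression from six or more points, three repeats.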

[2] = Intrinsic clearance in mouse liver microsomes at 1 uM preincubated for 5 mins followed by NADPH addition and measured upto 60 mins by LC-MS analysis; type: ADME, Microsome; conditions: read-out: CLH
In short: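 Human or mouse liver microsomes, final 1 mg/mL in 0.05 M phosphate buffer pH 7.4; compound final 1 μM, preincubated 37 °C 5 min, started with 1 mM NADPH; sampled at 0, 5, 15, 30, 60 min, methanol quench, −20 °C 1 h, centrifuged, supernatant by LC–MS.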

[3] = Cmax in C57BL/6 mouse at 10 mg/kg, ip; type: ADME, organism-based; parameters: route intraperitoneal, dose 10 mg/kg; conditions: in vivo
In short: (§2)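 Male C57BL/6 mice (n = 3), single dose IV 5 mg/kg, IP 10 mg/kg or PO 10 mg/kg in DMSO:cremophor:0.9% NaCl 5:5:90; plasma parameters reported as means.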

[4] = Immunosuppressive activity in C57B/L mouse spleen T cells assessed as inhibition of anti-CD3 induced T cell proliferation incubated for 48 hrs by CFSE staining based flow cytometric analysis; type: tissue-based
In short: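 Spleen T cells from adult C57B/L mouse, CFSE-labelled, cultured in RPMI-1640 on anti-CD3-coated wells with compound or DMSO; stained with PE-anti-CD4 before flow cytometric proliferation analysis. Legend gives 48 h stimulation, methods 72 h; 2 μM compounds.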

Hepatitis B virus [5] = test: Antiviral activity against HBV infected in primary human hepatocytes; type: functional, organism-based; conditions: Hepatocyte
Hepatitis B virus [6] = test: Antiviral activity against HBV infected in human HepG2-NTCP cells assessed as reduction in HBV viral transcription at 10 uM treated 3 days post infection by northern blot analysis; type: functional, organism-based; conditions: time 3.0 day
In short: (§3)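 Infected HepG2-NTCP cells given compound either with the HBV inoculum or at dpi 3–5; RNA extracted with TRIzol, run on 1.0% agarose–formaldehyde/MOPS gel. Northern blot as for Southern, probed with DIG-labelled full-length HBV genome plus DIG-labelled GAPDH probe.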

HepG2 [7] = test: Inhibition of monkey NTCP-mediated [3H]-TCA uptake expressed in human HepG2 cells at 2 uM incubated for 2 hrs followed by substrate addition and measured for 10 mins by microbeta liquid scintillation counter analysis; type: cell-based; conditions: Macaca mulatta
In short: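 HepG2 cells expressing NTCP (human, mouse, monkey or tree shrew) seeded 4–6 h, PMM 20–24 h; compound 2 h, then Na+ Ringer's buffer with 2 μM 3H-TCA, 37 °C 10 min; PBS washes, lysis in 1% Triton X-100, scintillation counting. Single-concentration lines at 2 μM.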

Hepatitis B virus [8] = test: as §1, with “HBV” for “HBV genotype C”, “in HBV viral transcription” for “in HBeAg secretion”, “at 10” for “at 2”, “by DIG-labelled GAPDH based northern blot analysis” for “by ELISA”; type: functional, organism-based; conditions: time 28.0 hrs; in short: as §3
[9] = Clearance in C57BL/6 mouse at 5 mg/kg, iv; type: ADME, organism-based; conditions: in vivo; in short: as §2
Hepatitis B virus [10] = test: as §1, with “HBV” for “HBV genotype C”, “HBV cccDNA levels” for “HBeAg secretion at 2 uM”, “DIG-labelled probe based southern blot analysis” for “ELISA”; type: functional, organism-based; conditions: time 28.0 hrs
In short: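 HepG2-NTCP cells infected with compound added together with HBV inoculum; DNA harvested day 5 post infection by modified Hirt extraction. Southern blot on 1.2% agarose, UV cross-linked, hybridised at 50 °C overnight with DIG-labelled full-length genotype D HBV genomic probe; chemiluminescent detection; 3.2, 2.1 and 1.7 kb HBV fragments as markers.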

Hepatitis delta virus = test: Antiviral activity against HDV infected in human HepG2-NTCP cells assessed as reduction in HDV delta Ag measured 5 days post infection by DAPI staining based immunofluorescence assay relative to control; type: functional, cell-based; conditions: time 5.0 day
In short: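 HepG2-NTCP cells infected with HDV in presence of compound; delta antigen stained at dpi 5 with FITC-labelled anti-delta antibody, nuclei with DAPI; high-content imaging and image analysis give infection ratio relative to DMSO control.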

[11] = Intrinsic clearance in rat liver microsomes at 1 uM preincubated for 5 mins followed by NADPH addition and measured upto 60 mins by LC-MS analysis; type: ADME, Microsome; conditions: time 65 min, read-out: CLH

In the case of `CC[C@@H]1NC(=O)[C@H]([C@@H]2O[C@@H](Sc3cccc(OCc4ccccc4)c3)C[C@H]2C)N(C)C(=O)[C@H](C(C)C)N(C)C(=O)[C@H](CC(C)C)N(C)C(=O)[C@H](CC(C)C)N(C)C(=O)[C@@H](C)NC(=O)[C@H](C)NC(=O)[C@H](CC(C)C)N(C)C(=O)[C@H](C(C)C)NC(=O)[C@H](CC(C)C)N(C)C(=O)CN(C)C1=O`, the Activity (HepG2 [1]) is reported as “Active”, the microsomal CLint at 1 µM [2] is reported as 4.1 µL/min/mg and the Cmax [3] is reported as 12.4 µg/mL. For the same compound, the Activity [4] was “Non-Toxic”, the IC50 (Hepatitis B virus [5]) was 0.059 µM and the Activity (Hepatitis B virus [6]) was “inactive”. The inhibition (HepG2 [7]) was “Active”, the Activity (Hepatitis B virus [8]) was “Active” and the clearance [9] was 0.126 L/h/kg. For the same compound, the Activity (Hepatitis B virus [10]) was “Dose-dependent effect”, the Activity (Hepatitis delta virus) was “Dose-dependent effect” and the microsomal CLint at 1 µM [11] was 2.2 µL/min/mg.
